MT1-MMP act inh: MT1-MMP (human) activation inhibition. GFP/RFP ratio change, % at 20 µM. HT1080 RFP-PRO-GFP cells, GFP/RFP ratio fluorescence, overnight; percent of plate control window, DMSO zero. P50281. actives 0.061% (n = 360,000);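 active = GFP/RFP ratio change of at least 30% with cell ATP level not reduced by more than half and red fluorescence within 50% of control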
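Test system: HT1080 cells expressing an RFP-PRO-GFP fluorescent reporter construct / Compound dosing: single-point 20 µM compound, 1% DMSO / Schedule: cells overnight before dosing, compound overnight, 37 °C, 5% CO2 / Evaluation: GFP/RFP fluorescence ratio / Control set: DMSO and RFP-L50D-GFP cell wells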
Myeloid diff 2: promotes myeloid progenitor differentiation; ER-HoxA9 myeloid progenitors, lysozyme-GFP differentiation, flow cytometry; calls only at 10 µM; actives 1% (n = 360,000);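 active = normalized GFP-positive differentiation at or above the plate's own cutoff, the solvent-only control mean plus 3 SD; inconclusive = no clear call, values can overlap the other calls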;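 note: cells exposed to compound for four days before flow analysis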
SENP1 inh: blocks the human SENP1 SUMO protease catalytic domain. recombinant SENP1 catalytic domain, CyPet-SUMO1-YPet FRET cleavage. AID 624204. Q9P0U3. inhibition, % at 10 µM. actives 0.21% (n = 360,000);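 active = inhibition at least 30% at 10 µM, raw YFP signal under a set limit, fluorescence ratio 0.5 to 1.5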;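 note: 0% = enzyme with DMSO and 100% = no enzyme wells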
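Assay system: hSENP1 catalytic domain, recombinant. Amount: SENP1 enzyme, 20 pM final. Schedule: 50 min reaction, RT, dark. Technique: FRET, CFP and YFP emission. Control set: no-enzyme wells low, DMSO-plus-enzyme wells high control.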
beta cell repl: MIN6 beta-cell proliferation induction. proliferation, % at 10 µM. actives 0.29% (n = 330,000). MIN6 cells proliferation, ATPlite luminescence, 48 h; cells starved in 0.2% serum; 100% = growth in 10% serum. AID 2380;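 active = compounds whose signal lies at least 3.5 SD above the mean of all wells on their plate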;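 note: 0% = DMSO-treated cells in low-serum medium and 100% = 10% serum control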
DAGLB inh: blocks human DAGLB lipase activity; inhibition, % at 5.17 µM; HEK293T DAGLB membrane lysate, EnzChek fluorogenic substrate; AID 504411; Q8NCG7; actives 0.059% (n = 340,000); in the data active = inhibition above about 34%;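 note: 0% = enzyme with vehicle and 100% = wells lacking enzyme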
Target sequence (Q8NCG7 whole entry, looked up): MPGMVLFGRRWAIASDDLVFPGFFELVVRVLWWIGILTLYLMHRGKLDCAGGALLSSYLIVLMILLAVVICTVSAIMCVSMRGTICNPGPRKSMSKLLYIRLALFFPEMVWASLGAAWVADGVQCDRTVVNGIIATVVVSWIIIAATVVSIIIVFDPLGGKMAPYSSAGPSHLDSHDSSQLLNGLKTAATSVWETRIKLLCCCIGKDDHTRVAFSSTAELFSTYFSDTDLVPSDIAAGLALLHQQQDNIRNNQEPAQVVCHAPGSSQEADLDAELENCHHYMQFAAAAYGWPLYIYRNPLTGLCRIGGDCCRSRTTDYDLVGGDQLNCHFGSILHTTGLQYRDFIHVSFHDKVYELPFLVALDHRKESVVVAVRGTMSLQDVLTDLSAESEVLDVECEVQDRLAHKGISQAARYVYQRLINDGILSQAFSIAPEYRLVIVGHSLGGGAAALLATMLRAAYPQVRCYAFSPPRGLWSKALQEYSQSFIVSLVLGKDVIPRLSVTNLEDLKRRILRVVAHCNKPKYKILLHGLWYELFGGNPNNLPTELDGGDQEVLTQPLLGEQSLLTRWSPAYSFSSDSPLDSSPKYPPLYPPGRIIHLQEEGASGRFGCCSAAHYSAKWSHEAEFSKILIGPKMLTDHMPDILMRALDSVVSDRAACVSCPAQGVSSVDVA
CendR NRP1 mod: modulators of CendR peptide binding to human neuropilin-1. O14786. FAM-RPARPAR peptide binding to NRP-1, fluorescence polarization. inhibition, % at 25 µM. actives 0.85% (n = 360,000). AID 602438;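 active = inhibition or corrected inhibition above about 18%, plus a signal ratio from 0.5 to 1.5, limit read from the data, passing the limit was not always enough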
* hit, by the source's call; i = inactive; ? = inconclusive; nt = not tested or not shown; + = active, no number. Only some compounds are listed: those with a hit (about 2.4% of all), similar ones and a draw of the others.

SMILES | MT1-MMP act inh | Myeloid diff 2 | SENP1 inh | beta cell repl | DAGLB inh | CendR NRP1 mod
CN1CCN(C(=O)C2=C[C@H](C(C)(C)C)C[C@H](OCCCCO)O2)CC1 | 5.3 | i | -0.6 | -2.0 | 1.3 | 9.8
Cc1cccc(NC(=O)CCCN2C(=O)C(c3ccccc3)Oc3cccnc32)c1C (stereo unspecified) | 2.8 | ? | 0.1 | 0.9 | -1.4 | 7.1
N/C(=N\OC(=O)c1ccc(Cl)cc1)c1[nH]ncc1Br | 1.7 | i | 2.8 | -3.6 | -4.3 | -8.2
CSc1nsc(/C=C/Nc2ccc(Cl)cc2)c1C#N | -53.4 | + | 7.7 | -4.5 | -1.4 | -164.2
CCOC(=O)CSc1nnc(NC(=O)c2cc([N+](=O)[O-])cc([N+](=O)[O-])c2)s1 | 5.1 | i | 3.5 | -4.6 | 3.2 | 5.2
O=[N+]([O-])c1ccc(Cc2ccncc2)cc1 | -0.1 | i | 1.0 | 0.5 | -4.4 | 25.6*
Cc1ccc(NS(=O)(=O)c2ccc(-n3cccn3)cc2)nc1 | 0.6 | i | 1.4 | -3.3 | -6.1 | 3.5
CCOC(=O)c1cccc(S(=O)(=O)N2CCOCC2)c1 | 0.0 | i | -2.3 | -2.3 | -0.4 | 11.2
O=C(c1cccnc1)N1CCN(c2c(Cl)cccc2[N+](=O)[O-])CC1 | 2.6 | nt | 0.2 | 3.6 | 0.5 | -8.2
Nc1nnc(SCc2nnc(-c3ccccc3)o2)s1 | 2.9 | i | 0.7 | 0.7 | 2.6 | -2.4
COc1ccccc1NC(=O)c1ccc(NC(=O)COC(=O)c2cccnc2Cl)cc1 | 0.6 | i | -1.4 | 1.4 | -0.8 | 10.9
CCn1cc(C(=O)Nc2ccc(Cl)cc2Cl)cn1 | 1.7 | i | 0.4 | -1.5 | -2.9 | -3.3
Cc1cccc(N2C(N)=NC(N)=NC23CCCCC3)c1 | nt | + | -0.1 | nt | -2.6 | 0.6
C=CCC(C#Cc1ccc(C)cc1)N(CC)CC (stereo unspecified) | 0.0 | i | -0.1 | -3.0 | -2.5 | 28.7*
O=C(O)CNC(=O)c1ccc(Oc2c(F)c(F)c(Oc3ccc(C(=O)NCC(=O)O)cc3)c(F)c2F)cc1 | -0.8 | + | 1.1 | 2.8 | 2.4 | -7.7
O=C(NCc1ccccc1C(F)(F)F)c1cccc2c1C(=O)c1ccc(N3CCOCC3)cc1S2(=O)=O | -14.9 | i | -29.4 | -0.5 | -0.8 | -53.7
CC(C)c1ccccc1NC(=O)c1cnccn1 | 3.2 | i | -3.4 | 3.7 | -1.9 | 58.8*
Cc1ccc(OCC(=O)Nc2ccc3c4c(cccc24)CC3)c(C)c1 | -0.7 | + | -2.6 | -2.9 | -13.8 | 3.1
N#C/C(=C/c1ccc(-c2ccccc2)o1)c1nc(-c2cccs2)cs1 | -100.2 | + | -25.4 | nt | -45.4 | 130.8
CC(C)C(N)c1csc(NC(=O)Nc2cccc(Cl)c2)n1 (stereo unspecified) | -5.5 | + | -0.6 | nt | nt | 0.0
CCOC(=O)[C@]12CCC=C1N(Cc1ccc3c(c1)OCO3)C(=O)[C@H](CC(=O)NCCc1ccccc1OC)C2 | 2.7 | i | -2.2 | nt | nt | 3.7
Cc1nc(NCc2ccccn2)c2c3c(sc2n1)CCCC3 | -1.1 | + | -0.3 | -0.4 | -3.8 | 18.0
Cc1ccc(S(=O)(=O)N2[C@@H](c3cccc(Cl)c3)C(C(=O)O)=CC[C@H]2c2ccc(C(C)C)cc2)cc1 | -3.1 | i | 0.2 | -8.2 | 10.3 | -15.2
N#C/C(=C/c1ccc(-c2ccc(S(N)(=O)=O)cc2)o1)C(=O)Nc1ccccc1 | -0.9 | i | -28.7 | -3.0 | 0.8 | 4.7
CC(=O)Nc1ccc(S(=O)(=O)NNC(=O)NC23CC4CC(CC(C4)C2)C3)cc1 | -0.6 | ? | -0.7 | -1.1 | 2.6 | -12.2
SMILES | MT1-MMP act inh | Myeloid diff 2 | SENP1 inh | beta cell repl | DAGLB inh | CendR NRP1 mod
Cn1c(=O)oc2cc(S(=O)(=O)N3CCC(C(=O)N4CCN(c5ccccc5)CC4)CC3)ccc21 | 3.6 | i | 1.5 | -0.7 | -3.2 | 3.5
O=c1ccc2c(-c3ccccc3)c3ccc(O)cc3oc-2c1 | -31.2 | + | -23.4 | -5.9 | i | 119.8
O=C(CSCc1ccc(Br)cc1)N=Nc1c(O)[nH]c2ccccc12 | 2.8 | i | 3.2 | 8.7* | 3.0 | -2.5
Cc1cccc(NC(=O)CSc2nc3ccccc3nc2N2CC(C)OC(C)C2)c1 (stereo unspecified) | -3.5 | i | -2.7 | -6.7 | -11.2 | 2.4
CCn1c(Cc2cccs2)nnc1SCC(=O)NC(C)(C)C | 0.2 | i | 0.7 | -1.3 | 0.0 | 10.3
O=C1C=C(c2ccc3[nH]ccc3c2)CCC1 | 1.7 | i | 1.1 | 5.0 | 4.2 | 0.6
Cc1ccc(-n2c(SCC(=O)N(C)C)nnc2-c2ccco2)cc1 | -3.1 | i | 1.1 | 0.8 | 3.5 | -4.0
O=C1Nc2ccccc2C1=O | 0.0 | i | 1.4 | -1.4 | -1.1 | 4.0
O=C(NC1CC2CCCC(C1)N2C(=S)Nc1ccccc1Cl)C1CC1 (stereo unspecified) | 1.2 | i | 3.8 | -3.3 | -0.8 | 8.2
COc1cc(NS(=O)(=O)c2ccc3c(c2)oc(=O)n3C)cc(OC)c1OC | -1.3 | + | -0.4 | -0.1 | -1.2 | -6.3
O=C(Cc1ccccc1)Nc1ccccc1N1CCOCC1 | 5.1 | i | 2.1 | -1.3 | 1.2 | -1.9
CN(C(=O)c1ccc(NC(=O)Cc2ccc(NC(=O)C3CCCN(C(=O)C4CCCC4)C3)cc2)cc1)C1CC1 (stereo unspecified) | 1.9 | + | 3.6 | -2.0 | 0.4 | -19.6
COc1cccc(/C=C/C(=O)NCc2cn3cc(Cl)ccc3n2)c1OC | 2.5 | i | 2.2 | -1.4 | 0.6 | -2.5
O=C(c1ccc(CSc2nc3ccncc3[nH]2)cc1)N1CCN(c2cccc(Cl)c2)CC1 | -3.8 | + | -1.1 | -6.6 | 4.1 | -6.2
O=C(C(=O)N1CCN(c2cccc(Cl)c2)CC1)c1cn(CC(=O)N2CCOCC2)c2ccccc12 | 3.4 | i | 3.2 | -0.6 | 1.4 | 31.7*
COC(=O)c1nc2n(n1)C(c1ccc(OC)c(OC)c1OC)C1=C(CCCC1=O)N2 (stereo unspecified) | 7.2 | i | -0.3 | -1.0 | -1.5 | 17.6*
OCCCc1nc2n(n1)C(c1cccs1)C=C(c1ccc(Br)cc1)N2 (stereo unspecified) | nt | nt | nt | -6.2 | nt | nt
COc1ccc(NC(=O)C2Cc3c(-c4ccc5c(c4)OCO5)ccnc3O2)cc1 (stereo unspecified) | -3.6 | + | -1.1 | nt | nt | -10.9
CCc1nnc(NC(=O)CSc2nccn2-c2cccc(C)c2)s1 | 12.7 | + | -1.2 | 6.4 | -0.3 | -14.8
